Key:
[1] = target: T1, Falcipain 2 (Plasmodium falciparum) (UniProt Q9N6S8); test: (§1) Inhibition of Plasmodium falciparum recombinant falcipain-2
T1 sequence (whole entry): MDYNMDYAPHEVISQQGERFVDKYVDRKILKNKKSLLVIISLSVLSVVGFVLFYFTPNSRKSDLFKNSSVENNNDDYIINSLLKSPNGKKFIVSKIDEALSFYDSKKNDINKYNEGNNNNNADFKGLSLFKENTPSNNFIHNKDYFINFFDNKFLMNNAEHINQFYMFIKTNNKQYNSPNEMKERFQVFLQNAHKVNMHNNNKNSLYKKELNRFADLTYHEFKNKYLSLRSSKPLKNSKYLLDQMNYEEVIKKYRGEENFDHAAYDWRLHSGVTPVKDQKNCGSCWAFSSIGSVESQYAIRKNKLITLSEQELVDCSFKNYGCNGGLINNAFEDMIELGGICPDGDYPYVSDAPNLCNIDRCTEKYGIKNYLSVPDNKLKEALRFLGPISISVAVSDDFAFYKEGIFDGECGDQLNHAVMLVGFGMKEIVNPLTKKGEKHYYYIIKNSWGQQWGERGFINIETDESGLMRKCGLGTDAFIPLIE
In short: (§2)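 Recombinant FP-2 in 100 mM sodium acetate pH 5.5, 10 mM DTT; Cbz-Phe-Arg-AMC 32 µM, fluorescence (ex 365/em 460 nm) monitored continuously 20 min at room temperature. Seven inhibitor levels within 0–10 µM; kobs from progress-curve fits, hyperbolic fit gave kinac and Kiapp, corrected with Km 21.5 µM; k2nd = kinac/Kinac. Two independent runs, each in duplicate.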

Falcipain 2 = target: T2, Falcipain 2 (Plasmodium falciparum, UniProt Q9N6S8); test: as §1; in short: as §2
T2 sequence (Q9N6S8 whole entry): T1 sequence (whole entry)

Plasmodium falciparum = test: Antiplasmodial activity against Plasmodium falciparum 3D7 after 72 hrs in Malstat assay; type: functional, organism-based; conditions: 3D7, 72 h
In short: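 Synchronized ring-stage P. falciparum 3D7 plated at 1% parasitemia with compounds (in DMSO) at 1 nM–100 µM; 0.5% v/v DMSO alone as negative control. Cultured in vitro 72 h, then viability read by Malstat assay (parasite lactate dehydrogenase activity); dose-dependent effect quantified.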

Cathepsin B = Cathepsin B (Homo sapiens, UniProt P07858); test: Inhibition of human cathepsin B
In short: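 Cathepsin B continuous progress-curve assay with Cbz-Phe-Arg-AMC at 80 µM; Kiapp corrected to zero substrate using Km 150 µM to give Kinac. Two independent runs, each in duplicate.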

Procathepsin L = Procathepsin L (Homo sapiens, UniProt P07711); test: Inhibition of human cathepsin L
In short: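 Cathepsin L continuous progress-curve assay with Cbz-Phe-Arg-AMC at 5 µM; Kiapp corrected to zero substrate using Km 6.5 µM to give Kinac. Two independent runs, each in duplicate.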

SMILES | Kinact [1] | Ki (Falcipain 2) | IC50 (Plasmodium falciparum) | Ki (Cathepsin B) | Kinact (Cathepsin B) | Ki (Procathepsin L) | Kinact (Procathepsin L) | IC50 (Falcipain 2)
CCS(=O)(=O)/C=C/[C@H](CCc1ccccc1)NC(=O)CN1C(=O)[C@@H](COC(=O)Nc2ccc(Cl)cc2C(F)(F)F)N=C(c2ccccc2)c2ccccc21 | 0.1 min⁻¹ | 0.32 µM | 9.1 µM | 4.4 µM | 0.045 min⁻¹ | 13.5 µM | 0.1 min⁻¹ | 
COc1ccc(S(=O)(=O)/C=C/CNC(=O)CN2C(=O)C(COC(=O)Nc3ccc(Cl)cc3C(F)(F)F)N=C(c3ccccc3)c3ccccc32)cc1 (configuration not stated) | 0.031 min⁻¹ | 0.12 µM | > 100 µM | 5.9 µM | 0.059 min⁻¹ | 14 µM | 0.1 min⁻¹ | 8 µM
O=C(CN1C(=O)[C@@H](COC(=O)Nc2ccc(Cl)cc2C(F)(F)F)N=C(c2ccccc2)c2ccccc21)NC/C=C/S(=O)(=O)c1ccccc1 | 0.033 min⁻¹ | 0.14 µM | 23.1 µM | 4.6 µM | 0.047 min⁻¹ | 21.9 µM | 0.16 min⁻¹ | 8 µM
O=C(CN1C(=O)[C@@H](COC(=O)Nc2ccc(Cl)cc2C(F)(F)F)N=C(c2ccccc2)c2ccccc21)N[C@H]1CC(=O)OC1O (some centres not stated) |  |  |  |  |  |  |  | 8 µM
CCS(=O)(=O)/C=C/CNC(=O)CN1C(=O)[C@@H](COC(=O)Nc2ccc(Cl)cc2C(F)(F)F)N=C(c2ccccc2)c2ccccc21 | 0.027 min⁻¹ | 0.11 µM | 56.6 µM | 4.3 µM | 0.039 min⁻¹ |  |  | 8 µM
CC(C)C[C@H](NC(=O)[C@H]1O[C@@H]1C(=O)O)C(=O)NCCCCN=C(N)N [E-64] | 0.46 min⁻¹ | 0.29 µM | 5.3 µM |  |  |  |  | 
CS(=O)(=O)/C=C/CNC(=O)CN1C(=O)[C@@H](COC(=O)Nc2ccc(Cl)cc2C(F)(F)F)N=C(c2ccccc2)c2ccccc21 | 0.059 min⁻¹ | 0.37 µM | 18.1 µM | 11 µM | 0.048 min⁻¹ |  |  | 8 µM

Further lines, with some results ahead:

Kinact [1] | Ki (Falcipain 2) | IC50 (Plasmodium falciparum) | Ki (Cathepsin B) | Kinact (Cathepsin B) | Ki (Procathepsin L) | Kinact (Procathepsin L) | SMILES | IC50 (Falcipain 2)
0.16 min⁻¹ | 0.39 µM | 55.4 µM | 14.5 µM | 0.064 min⁻¹ |  |  | CS(=O)(=O)/C=C/[C@H](CCc1ccccc1)NC(=O)CN1C(=O)[C@@H](COC(=O)Nc2ccc(Cl)cc2C(F)(F)F)N=C(c2ccccc2)c2ccccc21 | 8 µM
0.11 min⁻¹ | 0.6 µM | 9.2 µM | 3.1 µM | 0.039 min⁻¹ | 7 µM | 0.12 min⁻¹ | O=C(CN1C(=O)[C@@H](COC(=O)Nc2ccc(Cl)cc2C(F)(F)F)N=C(c2ccccc2)c2ccccc21)N[C@H](/C=C/S(=O)(=O)c1ccccc1)CCc1ccccc1 | 
0.034 min⁻¹ | 0.053 µM | 59.6 µM | 3.3 µM | 0.045 min⁻¹ |  |  | COc1ccc(S(=O)(=O)/C=C/[C@H](CCc2ccccc2)NC(=O)CN2C(=O)[C@@H](COC(=O)Nc3ccc(Cl)cc3C(F)(F)F)N=C(c3ccccc3)c3ccccc32)cc1 | 

Reference: ChEMBL document CHEMBL1141590, “Development of peptidomimetics with a vinyl sulfone warhead as irreversible falcipain-2 inhibitors” (J Med Chem, 2008)
